Results as given in ChEMBL document CHEMBL4261495, “Antitrypanosomal and antileishmanial activity of prenyl-1,2,3-triazoles” (Medchemcomm, 2017).

Legend:
Trypanosoma cruzi = experiment: Antitrypanosomal activity against Trypanosoma cruzi strain CL Brener epimastigotes measured after 72 hrs by Neubauer chamber based cell counting method; format: functional, organism-based
In short: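 CL-Brener epimastigotes were grown in BHT medium at 28 °C and seeded at 3-4 × 10^6 parasites/mL. Compound was added in DMSO (1% final) at 5-100 µg/mL, with benznidazole as positive control. After 72 h, parasites were counted in a Neubauer chamber and inhibition was taken relative to untreated growth. IC50 came from the inhibition-concentration plot. Triplicates were run; values average three independent experiments.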

Leishmania donovani = experiment: Antileishmanial activity against Leishmania donovani S1 promastigotes after 72 hrs by alamar blue assay; format: functional, organism-based; conditions: S1, 72 h
In short: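 Leishmania donovani strain S1 promastigotes at 2×10^6 cells/mL were exposed to final concentrations of 40, 8 and 1.6 µg/mL. Plates were incubated 72 h at 26 °C, and growth was read by Alamar blue. Pentamidine and amphotericin B served as standards.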

Vero = experiment: Cytotoxicity against African green monkey Vero cells at 20 uM after 2 days by neutral red uptake assay; format: cell-based; conditions: chlorocebus sabaeus, 48 h
[1] = Octanol/water partition coefficient, log P of the compound; format: physicochemical
[2] = target: Sterol 14-alpha demethylase (Trypanosoma cruzi (strain CL Brener)) (UniProt Q7Z1V1); experiment: Inhibition of Trypanosoma cruzi CYP51 assessed as residual enzyme activity at 100 uM using [3H]-MDL as substrate pretreated for 5 mins followed by NADPH addition by RP-HPLC analysis relative to control
Chain of Sterol 14-alpha demethylase (Trypanosoma cruzi (strain CL Brener)) (Q7Z1V1 whole entry, looked up): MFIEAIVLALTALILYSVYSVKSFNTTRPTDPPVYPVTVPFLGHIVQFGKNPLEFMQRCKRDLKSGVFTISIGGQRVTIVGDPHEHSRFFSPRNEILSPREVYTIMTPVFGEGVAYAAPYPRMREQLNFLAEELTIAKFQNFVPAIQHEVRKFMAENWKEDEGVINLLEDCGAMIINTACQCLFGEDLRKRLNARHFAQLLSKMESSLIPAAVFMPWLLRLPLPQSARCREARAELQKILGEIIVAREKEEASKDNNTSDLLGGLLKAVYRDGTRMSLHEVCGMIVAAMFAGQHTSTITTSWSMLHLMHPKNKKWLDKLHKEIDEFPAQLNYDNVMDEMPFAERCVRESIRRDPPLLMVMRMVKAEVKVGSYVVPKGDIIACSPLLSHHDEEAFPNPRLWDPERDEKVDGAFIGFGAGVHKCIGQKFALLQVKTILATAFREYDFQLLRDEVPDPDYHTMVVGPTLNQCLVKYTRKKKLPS
In short: (§1)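 TcCYP51 was reconstituted with T. brucei CPR and DLPC (1:2:50 molar), preincubated 10 min at room temperature. The reaction held 1 µM enzyme and 50 µM [3H]-labelled/unlabelled 24-methylenedihydrolanosterol in 20 mM MOPS pH 7.4, 50 mM KCl, 5 mM MgCl2, 10% glycerol, isocitrate dehydrogenase and 25 mM isocitrate. Inhibitor (1-100 µM) was preincubated 5 min at 37 °C, then 5 µM NADPH started the reaction. Products were detected by radioactivity.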

[3] = target: Sterol 14-alpha demethylase (Trypanosoma cruzi (strain CL Brener)) (UniProt Q7Z1V1); experiment: Inhibition of Trypanosoma cruzi CYP51 assessed as residual enzyme activity at 100 uM using [3H]-MDL as substrate pretreated for 10 mins followed by NADPH addition by RP-HPLC analysis relative to control; in short: as §1
[4] = target: Sterol 14-alpha demethylase (Trypanosoma cruzi (strain CL Brener), UniProt Q7Z1V1); experiment: Binding affinity to Trypanosoma cruzi CYP51 by spectrophotometric method
Chain of Sterol 14-alpha demethylase (Q7Z1V1 whole entry): as the sequence (Q7Z1V1 whole entry, looked up) above
In short: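 Spectral titration used 2 µM TcCYP51 in buffer A at 24 °C, scanned over 350-500 nm in tandem cuvettes. Ligand was added stepwise from 1 or 10 mM DMSO stocks until the spectral response peaked, with DMSO added to the reference cuvette. Apparent Kd came from fitting absorbance change against free ligand concentration to a rectangular hyperbola.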

Row | SMILES | IC50 (Trypanosoma cruzi) [µM] | IC50 (Leishmania donovani) [µM] | Activity (Vero) | logP [1] | Activity [2] [%] | Activity [3] [%] | Kd [4] [µM]
1 | CCCc1cn(CC=C(C)C)nn1 | > 100 | > 100 | Non-Toxic | 2.47 | – | – | –
2 | COC(=O)c1cn(C/C=C(\C)CCC=C(C)C)nn1 | 87 | > 100 | Non-Toxic | 3.2 | – | – | –
3 | CCCCCc1cn(CC=C(C)C)nn1 | > 100 | > 100 | Non-Toxic | 3.46 | – | – | –
4 | N=C(N)c1ccc(OCCCCCOc2ccc(C(=N)N)cc2)cc1 [PENTAMIDINE] | – | – | – | 1.49 | – | – | –
5 | COC(=O)c1cn(CC=C(C)C)nn1 | > 100 | > 100 | Non-Toxic | 1.3 | – | – | –
6 | CCCc1cn(C/C=C(\C)CC/C=C(\C)CCC=C(C)C)nn1 | 18 | 51 | Non-Toxic | 6.5 | 27 | 56 | –
7 | CCCCCCCCc1cn(C/C=C(\C)CC/C=C(\C)CCC=C(C)C)nn1 | > 100 | 36 | Non-Toxic | 8.76 | – | – | –
8 | CCCc1cn(C/C=C(\C)CCC=C(C)C)nn1 | 31 | 72 | Non-Toxic | 4.5 | – | – | –
9 | O=C(Cn1ccnc1[N+](=O)[O-])NCc1ccccc1 [BENZNIDAZOLE] | – | – | – | 0.78 | – | – | –
10 | CCCCCCCCc1cn(C/C=C(\C)CCC=C(C)C)nn1 | 27 | 57 | Non-Toxic | 6.92 | – | – | –
11 | CCCc1cn(C/C=C(/C)CC/C=C(\C)CCC=C(C)C)nn1 | 17 | 33 | Non-Toxic | 6.5 | 14 | 49 | –
12 | CC(C)=CCC/C(C)=C/Cn1cc(-c2ccccc2)nn1 | 39 | 49 | Non-Toxic | 4.91 | – | – | –
13 | COC(=O)c1cn(C/C=C(/C)CCC=C(C)C)nn1 | 87 | > 100 | Non-Toxic | 3.2 | – | – | –
14 | CC(C)=CCC/C(C)=C\Cn1cc(-c2ccccc2)nn1 | 39 | 49 | Non-Toxic | 4.91 | – | – | –
15 | CCCCCc1cn(C/C=C(/C)CCC=C(C)C)nn1 | 36 | 40 | Non-Toxic | 5.45 | – | – | –
16 | CCCc1cn(C/C=C(/C)CCC=C(C)C)nn1 | 44 | 44 | Non-Toxic | 4.05 | – | – | –
17 | CCCCCCCCc1cn(C/C=C(/C)CCC=C(C)C)nn1 | 34 | 16 | Non-Toxic | 6.92 | – | – | –
18 | CC(C)=CCn1cc(-c2ccccc2)nn1 | > 100 | > 100 | Non-Toxic | 2.82 | – | – | –
19 | CCCCCc1cn(C/C=C(\C)CCC=C(C)C)nn1 | 51 | 94 | Non-Toxic | 5.45 | – | – | –
20 | CCCCCc1cn(C/C=C(/C)CC/C=C(\C)CCC=C(C)C)nn1 | 18 | 11 | Non-Toxic | 7.5 | 7 | 39 | 7.6
21 | CC(C)=CCC/C(C)=C/CC/C(C)=C\Cn1cc(-c2ccccc2)nn1 | 32 | 49 | Non-Toxic | 6.95 | – | – | –
22 | CCCCCCCCc1cn(C/C=C(/C)CC/C=C(\C)CCC=C(C)C)nn1 | > 100 | 52 | Non-Toxic | 8.76 | – | – | –
23 | COC(=O)c1cn(C/C=C(/C)CC/C=C(\C)CCC=C(C)C)nn1 | 15 | 11 | Non-Toxic | 5.25 | 26 | 59 | –
24 | CCCCCc1cn(C/C=C(\C)CC/C=C(\C)CCC=C(C)C)nn1 | 29 | 44 | Non-Toxic | 7.5 | 9 | 33 | –
25 | CC(C)=CCC/C(C)=C/CC/C(C)=C/Cn1cc(-c2ccccc2)nn1 | 34 | 48 | Non-Toxic | 6.95 | – | – | –
26 | COC(=O)c1cn(C/C=C(\C)CC/C=C(\C)CCC=C(C)C)nn1 | 9 | 31 | Non-Toxic | 5.25 | 35 | 63 | –
27 | CCCCCCCCc1cn(CC=C(C)C)nn1 | 27 | > 100 | Non-Toxic | 4.92 | – | – | –
